In series [1] the test system is Escherichia coli. Briefly: Antibacterial activity against Escherichia coli at 0.5 mg/ml incubated for 18 hrs by well plate technique. It counts as functional. To be noted: for zone of inhibition at 500 µg/mL: read-out: DIZ. The method, boiled down:
(§1)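 Bacteria kept on nutrient agar at 37 °C, grown statically in nutrient broth (start ~10-100 cfu/mL) at 37 °C for 18-24 h. Suspensions diluted in saline and spread on nutrient agar, then wells cut with a cork borer. Compound in DMSO at 1 or 0.5 mg/mL added to wells, 37 °C, 18 h. Inhibition zone diameter measured minus DMSO value; triplicate; streptomycin standard.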

The subject of series [2] is Pseudomonas aeruginosa. Description: Antibacterial activity against Pseudomonas aeruginosa at 0.5 mg/ml incubated for 18 hrs by well plate technique. It counts as functional. To be noted: for zone of inhibition at 500 µg/mL: read-out: DIZ. The method, boiled down:
as §1

Series [3] concerns Salmonella typhi. Briefly: Antibacterial activity against Salmonella typhi at 0.5 mg/ml incubated for 18 hrs by well plate technique. It counts as functional. To be noted: for diameter of the inhibition zone (DIZ): Salmonella enterica subsp. enterica serovar Typhi; for zone of inhibition at 500 µg/mL: Salmonella enterica, read-out: DIZ. The gist of the method:
(§2)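 Well diffusion on nutrient agar; strains kept on nutrient agar at 37 °C, grown statically in nutrient broth 18-24 h at 37 °C, diluted in saline, 0.1 ml spread per plate. Compounds in DMSO at 1 and 0.5 mg/mL added to cork-bored wells; 18 h at 37 °C. Inhibition zone diameter measured, DMSO value subtracted; triplicate; streptomycin reference.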

The test system of series [4] is Staphylococcus aureus. Briefly: Antibacterial activity against Staphylococcus aureus at 1 mg/ml incubated for 18 hrs by well plate technique. It counts as functional. To be noted: for zone of inhibition at 1000 µg/mL: read-out: DIZ. The gist of the method:
as §1

Series [5] has as its system Chrysosporium keratinophilum. Briefly: Antifungal activity against Chrysosporium keratinophilum at 1 mg/ml incubated for 3 days. It counts as functional. To be noted: for zone of inhibition at 1000 µg/mL: 72 h, read-out: IZ. The method, boiled down: (§3)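 Well plate method on potato dextrose agar. Fungal stock suspended in distilled water with Tween 80 and swabbed over plates. Samples in DMSO at 1 and 0.5 mg/mL added to wells, incubated 25 °C for 3 days, then scored for inhibition zones; fluconazole standard.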

The test system of series [6] is Candida albicans. Description: Antifungal activity against Candida albicans at 0.5 mg/ml incubated for 3 days. The class given is functional. To be noted: for zone of inhibition at 500 µg/mL: 72 h, read-out: IZ. The gist of the method: as §3
The subject of series [7] is Mycobacterium tuberculosis. Description: Antitubercular activity against Mycobacterium tuberculosis H37Rv ATCC 27294/XDR-TB incubated for 28 days by agar dilution method. The class given is functional. To be noted: 672 h. The method, boiled down:
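Agar dilution: two-fold dilutions in Middlebrook 7H11 agar with OADC. Inoculum from fresh 7H11/OADC slants adjusted to 1 mg/mL wet weight in 0.05% Tween 80 saline, diluted 10^-2 (~10⁷ cfu/mL); 5 µL spotted per tube. Incubated 37 °C; MIC, lowest concentration fully inhibiting growth, read after 28 days, in triplicate.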
A general note: In agar dilution, organisms are placed on agar that contains the substance at set levels.

Series [8] deals with Aspergillus flavus. Description: Antifungal activity against Aspergillus flavus at 1 mg/ml incubated for 3 days. The class given is functional. To be noted: for zone of inhibition at 1000 µg/mL: 72 h, read-out: IZ. The method, boiled down:
as §3

In series [9] the test system is Salmonella typhi. Description: Antibacterial activity against Salmonella typhi at 1 mg/ml incubated for 18 hrs by well plate technique. To be noted: for diameter of the inhibition zone (DIZ): Salmonella enterica subsp. enterica serovar Typhi; for zone of inhibition at 1000 µg/mL: Salmonella enterica, read-out: DIZ. The class given is functional. The gist of the method: as §2

Series [10] has as its system Escherichia coli. Description: Antibacterial activity against Escherichia coli at 1 mg/ml incubated for 18 hrs by well plate technique. To be noted: for zone of inhibition at 1000 µg/mL: read-out: DIZ. It counts as functional. The gist of the method: as §1
The subject of series [11] is Pseudomonas aeruginosa. Briefly: Antibacterial activity against Pseudomonas aeruginosa at 1 mg/ml incubated for 18 hrs by well plate technique. To be noted: for zone of inhibition at 1000 µg/mL: read-out: DIZ. The class given is functional. The method, boiled down:
as §1

Series [12] relates to Staphylococcus aureus. Briefly: Antibacterial activity against Staphylococcus aureus at 0.5 mg/ml incubated for 18 hrs by well plate technique. The class given is functional. To be noted: for zone of inhibition at 500 µg/mL: read-out: DIZ. The gist of the method: as §1
For series [13], the system named is Aspergillus flavus. Briefly: Antifungal activity against Aspergillus flavus at 0.5 mg/ml incubated for 3 days. It counts as functional. To be noted: for zone of inhibition at 500 µg/mL: 72 h, read-out: IZ. The method, boiled down:
as §3

Series [14] can be described thus: Antioxidant activity assessed as DPPH radical scavenging activity incubated for 10 mins by UV-visible spectrometry. It counts as physicochemical. The gist of the method:
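DPPH free-radical scavenging; absorbance read at 517 nm against a methanol blank. % scavenging = (A control − A sample)/A control × 100.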
(DPPH is a stable violet radical that fades when it is reduced.)

Series [15] has as its system Chrysosporium keratinophilum. Description: Antifungal activity against Chrysosporium keratinophilum at 0.5 mg/ml incubated for 3 days. To be noted: for zone of inhibition at 500 µg/mL: 72 h, read-out: IZ. The class given is functional. The gist of the method:
as §3

Series [16] relates to Candida albicans. Briefly: Antifungal activity against Candida albicans at 1 mg/ml incubated for 3 days. It counts as functional. To be noted: for zone of inhibition at 1000 µg/mL: 72 h, read-out: IZ. The gist of the method:
as §3

Converted amounts (≈) assume the structure as drawn. The source made the active and inactive calls. The calls are words filed in the database; no cut-off is given here.

As for `COc1ccc(-c2nc3sc(-c4ccccc4Cl)nn3c2-c2nc3cc([N+](=O)[O-])ccc3[nH]2)cc1`, the “diameter of the inhibition zone (DIZ)” value in the series on Escherichia coli [1], with Pseudomonas aeruginosa [2], with Salmonella typhi [3], with Staphylococcus aureus [4], in the series on Salmonella typhi [9] and with Escherichia coli [10] was “inactive” throughout. For the same compound, the “diameter of the inhibition zone (DIZ)” value in the series with Pseudomonas aeruginosa [11] and in the series on Staphylococcus aureus [12] was “inactive” each time. Moreover, the “inhibition zone (IZ)” value (in series [5]; with Candida albicans [6]; in the series on Aspergillus flavus [8]; in the series with Aspergillus flavus [13]; in series [15]; with Candida albicans [16]) was “inactive” each time. Besides, in series [7], the minimal inhibitory concentration (MIC) – broadly, the lowest concentration found to suppress growth – worked out at 50 µg/mL (≈ 99.4 µM). Further, the “inhibition (INH)” value in [14] was found to be 22.1%.
Turning to `Cc1ccc(-c2nn3c(-c4nc5cc([N+](=O)[O-])ccc5[nH]4)c(-c4ccc(Cl)cc4)nc3s2)cc1`, the “diameter of the inhibition zone (DIZ)” value in the series on Escherichia coli [1], in the series on Pseudomonas aeruginosa [2], in the series with Salmonella typhi [3], with Staphylococcus aureus [4], in the series on Salmonella typhi [9] and with Escherichia coli [10] was “inactive” each time. In addition, the “diameter of the inhibition zone (DIZ)” value with Pseudomonas aeruginosa [11] and in the series on Staphylococcus aureus [12] was “inactive” each time. The “inhibition zone (IZ)” value (in series [5]; in the series with Candida albicans [6]; with Aspergillus flavus [8]; with Aspergillus flavus [13]; in series [15]; in the series on Candida albicans [16]) was “inactive” each time. In [7], the minimal inhibitory concentration (MIC) came to 12.5 µg/mL (≈ 25.7 µM). Further, the “inhibition (INH)” value in series [14] is listed as 21.8%.
Turning to `COc1ccc(-c2nc3sc(-c4ccc(F)cc4)nn3c2-c2nc3ccccc3[nH]2)cc1`, the “diameter of the inhibition zone (DIZ)” value with Escherichia coli [1], in the series with Pseudomonas aeruginosa [2], with Salmonella typhi [3], with Staphylococcus aureus [4], in the series on Salmonella typhi [9] and in the series with Escherichia coli [10] was “inactive” throughout. The “diameter of the inhibition zone (DIZ)” value in the series with Pseudomonas aeruginosa [11] and in the series with Staphylococcus aureus [12] was “inactive” in each case. The “inhibition zone (IZ)” value (in series [5]; with Candida albicans [6]; with Aspergillus flavus [8]; in the series on Aspergillus flavus [13]; in series [15]; in the series on Candida albicans [16]) was “inactive” in each case. The compound further had a minimum inhibitory concentration (MIC) in series [7] of 12.5 µg/mL (≈ 28.3 µM). The “inhibition (INH)” value in [14] worked out at 25.4%.
With `Cc1ccc(-c2nc3sc(C)nn3c2-c2nc3cc(Cl)ccc3[nH]2)cc1`, the zone of inhibition at 500 µg/mL amounted to 5 mm with Escherichia coli [1]; 6 mm in the series with Pseudomonas aeruginosa [2]; 7 mm in the series with Salmonella typhi [3]; 1 mm in the series on Candida albicans [6]; 7 mm in the series with Staphylococcus aureus [12]; 1 mm in the series on Aspergillus flavus [13]. The zone of inhibition at 1000 µg/mL was 10 mm in the series on Staphylococcus aureus [4]; 2 mm in series [5]; 3 mm with Aspergillus flavus [8]; 8 mm with Salmonella typhi [9]; 8 mm in the series with Escherichia coli [10]; 9 mm with Pseudomonas aeruginosa [11]. Moreover, the zone of inhibition at 1000 µg/mL in the series on Candida albicans [16] came out at 4 mm. In series [7], this compound had an MIC of 50 µg/mL (≈ 132 µM). The “inhibition (INH)” value in series [14] was 30.6%. Also, the “inhibition zone (IZ)” value in series [15] is “inactive”.
For the compound `COc1ccc(-c2nc3sc(-c4ccc(F)cc4)nn3c2-c2nc3cc([N+](=O)[O-])ccc3[nH]2)cc1`, the zone of inhibition at 500 µg/mL was determined as 3 mm with Escherichia coli [1]; 3 mm in the series with Pseudomonas aeruginosa [2]; 3 mm in the series on Salmonella typhi [3]; 2 mm in the series with Candida albicans [6]; 3 mm in the series with Staphylococcus aureus [12]; 3 mm with Aspergillus flavus [13]. Further, the zone of inhibition at 500 µg/mL in series [15] turned out to be 2 mm. Besides, the zone of inhibition at 1000 µg/mL came to 5 mm in the series on Staphylococcus aureus [4]; 4 mm in series [5]; 5 mm in the series on Aspergillus flavus [8]; 4 mm in the series with Salmonella typhi [9]; 5 mm with Escherichia coli [10]; 6 mm with Pseudomonas aeruginosa [11]. In addition, the zone of inhibition at 1000 µg/mL in the series on Candida albicans [16] worked out at 5 mm. Besides, in [7], the MIC amounted to 12.5 µg/mL (≈ 25.7 µM). Besides, the “inhibition (INH)” value in series [14] stood at 30.8%.
Regarding `Cc1nn2c(-c3nc4cc([N+](=O)[O-])ccc4[nH]3)c(-c3ccc(F)cc3)nc2s1`, the zone of inhibition at 500 µg/mL in the series with Escherichia coli [1] amounted to 2 mm; in the series with Pseudomonas aeruginosa [2], 3 mm; in the series with Salmonella typhi [3], 1 mm; in the series with Staphylococcus aureus [12], 2 mm. Further, the zone of inhibition at 1000 µg/mL came out at 3 mm in the series with Staphylococcus aureus [4], 2 mm in the series with Salmonella typhi [9], 4 mm in the series with Escherichia coli [10] and 1 mm in the series with Pseudomonas aeruginosa [11]. Besides, the “inhibition zone (IZ)” value (in series [5]; in the series on Candida albicans [6]; with Aspergillus flavus [8]; in the series on Aspergillus flavus [13]; in [15]; in the series with Candida albicans [16]) was “inactive” in each case. Besides, in [7], inhibition of growth (MIC) required 50 µg/mL (≈ 127 µM). Moreover, in series [14], the “inhibition (INH)” value is listed as 25.9%.
Consider `Cc1ccc(-c2nn3c(-c4nc5ccccc5[nH]4)c(-c4ccc(F)cc4)nc3s2)cc1`, for which the zone of inhibition at 500 µg/mL turned out to be 9 mm with Escherichia coli [1]; 10 mm in the series with Pseudomonas aeruginosa [2]; 13 mm with Salmonella typhi [3]; 4 mm with Candida albicans [6]; 11 mm with Staphylococcus aureus [12]; 4 mm in the series on Aspergillus flavus [13]. Further, the zone of inhibition at 500 µg/mL in series [15] was 3 mm. The zone of inhibition at 1000 µg/mL with Staphylococcus aureus [4] amounted to 14 mm; in series [5], 5 mm; in the series on Aspergillus flavus [8], 6 mm; with Salmonella typhi [9], 15 mm; in the series with Escherichia coli [10] it was 13 mm; in the series with Pseudomonas aeruginosa [11], 13 mm. Further, the zone of inhibition at 1000 µg/mL in the series with Candida albicans [16] came out at 6 mm. In addition, in series [7], the lowest concentration to inhibit growth (MIC) was 12.5 µg/mL (≈ 29.4 µM). In series [14], the “inhibition (INH)” value stood at 22.6%.

Values taken from ChEMBL document CHEMBL3414425, “Synthesis and biological evaluation of new imidazo[2,1-b][1,3,4]thiadiazole-benzimidazole derivatives” (Eur J Med Chem, 2015).
